According to publication PMC3954503 (Journal of Medicinal Chemistry, 2014):
Read-outs that look alike come from different tables or passages of the source. One block for each compound: values may come before it.

Columns and labels:
[1] = test system: HIV-1 FSS RNA upper stem-loop; assay: SPR binding to immobilized HIV-1 FSS RNA upper stem-loop; details: for weaker binding / decrease in affinity relative to dimers 4 and 5 / increased affinity over 2 and 3: SPR KD ratio
Outline: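 Streptavidin (about 2000 RU) on a CM5 chip; 5′-biotin HIV-1 FSS RNA (500 nM) captured once at about 300 RU and once at about 1200 RU, against a biotin-blocked reference cell. Compound series run in (a) HBS pH 7.4 at 60 μL/min or (b) HEPES/NaCl/MgCl2/Tween-20 at 50 μL/min, each injection at least twice. For (a), ≥5 sensorgrams globally fit to a 1:1 Langmuir model; for (b), individual fits; ka, kd, KD derived.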

[2] = test system: pDualHIV(0) transfected HEK 293FT cells; assay: Dual-luciferase control assay, pDualHIV; type: cell-based, human
Outline: (§1)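 HEK 293FT cells plated at 1.5 × 10^4 cells/well 6 h before transfection, in DMEM with 10% FBS. Transfected with 0.2 μg reporter plasmid (lipofectamine 2000). At 5 h, test compound (0–50 μM) added in triplicate for 36 h at 37 °C. Cells PBS-washed and lysed; Rluc and Fluc read by dual-luciferase assay. Fluc/Rluc ratio expressed relative to untreated cells, set to 100%.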

HEK 293FT cells [3] = assay: WST-1 cell viability assay; type: cell-based, human; details: 24 h
Outline: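 HEK 293FT cells grown to 80% confluence in 96-well plates (DMEM, 10% FBS, 37 °C). Test compound (up to 0.5 mM) or sterile water control added in triplicate for 24 h at 37 °C. Premix WST-1 reagent then added for 2 h at 37 °C. Absorbance at 450 minus 690 nm, blank-corrected, plotted against concentration; mean of three with SD.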

[4] = test system: Gag:Gag-Pol ratio in pseudotyped virions; assay: Western blot of isolated viral particles for RT and p24; type: cell-based, HIV-1; details: for RT in unprocessed Gag-Pol (p160) relative to mature RT (p66 + p51) / amount of RT relative to capsid protein p24: Western blot of viral particles; for amount of RT relative to capsid protein p24: as a function of added compound
Outline: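 HEK293T producer cells co-transfected with env-deleted, GFP-carrying HIV-1NL4–3 proviral vector and VSV-G vector (1:0.5, Fugene HD). Test compound added 4 h post-transfection; virions collected from media at 24 h through a 0.45-μm filter. Equal p24-ELISA loads were pelleted through a 20% sucrose cushion at 100,000g, then Western blotted for RT and p24.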

HEK 293FT cells [5] = assay: Cell permeation by fluorescence microscopy; type: cell-based, human; details: HEK 293FT, 50, 100, 200, and 500 μM for 12 h
Outline: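 HEK 293FT cells grown to 80% confluence at 37 °C, 5% CO2, in DMEM with 10% FBS and 1% penicillin-streptomycin. Cells exposed to test compound for 12 h (methods give 50 μM; the text lists 50–500 μM). Washed twice with PBS to remove surface-bound compound, then imaged in buffer by fluorescence microscopy with 358-nm excitation and 460-nm emission filters.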

HTLV-2 FSS RNA = assay: SPR binding to HTLV-2 FSS RNA; details: concentrations up to 3 μM; HBS buffer
Outline: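 SPR on a CM5 chip with about 2000 RU streptavidin, immobilized by EDC/NHS. 5′-Biotin HTLV-2 FSS RNA (500 nM) captured to about 300–1200 RU; the biotin-blocked flow cell served as reference. Test compound flowed at varying concentrations in HBS (0.01 M HEPES, 0.150 M NaCl, pH 7.4) at 60 μL/min. Each concentration injected at least twice; sensorgrams reference-subtracted and blank-corrected.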

HIV-1 FSS DNA = assay: Fluorescence titration with HIV-1 FSS DNA; type: binding; details: by fluorescence
Outline: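 Fluorescence titration in 20 mM HEPES, 150 mM NaCl, with test compound at 1 μM. HIV-1 FSS RNA (10 μM stock) or FSS DNA (40 μM stock) titrated in. Each addition mixed, then 10 min to equilibrate. Benzo[g]quinoline fluorescence quenching read three times, 1 min apart, and corrected for dilution to give KD. Selectivity compares the FSS RNA and FSS DNA KDs.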

tRNA = details: previously found; cited from earlier work
[6] = test system: HIV-1 FSS RNA upper stem-loop; details: conditions (a) HBS buffer; ref [35]; cited from earlier work
[7] = test system: pseudotyped HIV-1 virions; assay: Single-round infectivity assay with pseudotyped HIV-1; type: cell-based
[8] = test system: HIV-1 FSS-dependent −1 frameshifting in HEK 293FT cells; assay: Dual-luciferase frameshift assay, pDualHIV; type: cell-based, human; details: pDualHIV(−1)
Outline: as §1

HIV-1 FSS RNA = details: read-out: KD for HIV-1 FSS; ref [31]; cited from earlier work
[9] = conditions (a) HBS buffer (0.01 M HEPES, 0.150 M NaCl, pH = 7.4), global fit
[10] = conditions (b) 20 mM HEPES, 150 mM NaCl, 5 mM MgCl2, 0.005% Tween-20

Compound: CCc1nc2cc3ccccc3cc2cc1C(=O)N[C@@H](C/C=C/C[C@H](NC(=O)c1cc2cc3ccccc3cc2nc1CC)C(=O)N1CCC[C@H]1C(=O)N[C@@H](Cc1ccccc1)C(=O)NCCCN)C(=O)N1CCC[C@H]1C(=O)N[C@@H](Cc1ccccc1)C(=O)NCCCN [Compound 5]
change in Fluc to Rluc ratio relative to untreated cells [2]: No change | concentrations at which no significant toxicity occurred (HEK 293FT cells [3]): below 60 μM | increased affinity over 2 and 3 [1]: approximately 50 fold | association rate, ka [1, 9]: (3.99 ± 0.37) × 10^4 M^–1s^-1 | dissociation rate kd [1, 9]: (3.75 ± 0.12) × 10^–3 s^–1 | association rate, ka [1, 10]: (3.68 ± 1.45) × 10^4 M^–1s^-1 | dissociation rate kd [1, 10]: (3.46 ± 2.05) × 10^–3 s^–1 | lower concentration than RG501 for roughly equivalent increase in RT [4]: 37.5 fold | RT in unprocessed Gag-Pol (p160) relative to mature RT (p66 + p51) [4]: increased significantly | amount of RT relative to capsid protein p24 [4]: increasing amounts of RT | cell penetration (internalization) (HEK 293FT cells [5]): internalized | binding to HTLV-2 FSS by SPR (HTLV-2 FSS RNA): no binding was observed | selectivity for FSS RNA vs FSS DNA (HIV-1 FSS DNA): no selectivity

Compound: CCc1nc2cc3ccccc3cc2cc1C(=O)N[C@@H](C/C=C\C[C@H](NC(=O)c1cc2cc3ccccc3cc2nc1CC)C(=O)N1CCC[C@H]1C(=O)N[C@@H](Cc1ccccc1)C(=O)NCCCN)C(=O)N1CCC[C@H]1C(=O)N[C@@H](Cc1ccccc1)C(=O)NCCCN [Compound 4]
change in Fluc to Rluc ratio relative to untreated cells [2]: No change | concentrations at which no significant toxicity occurred (HEK 293FT cells [3]): below 60 μM | increased affinity over 2 and 3 [1]: approximately 50 fold | association rate, ka [1, 9]: (4.25 ± 0.22) × 10^4 M^–1s^-1 | dissociation rate kd [1, 9]: (4.11 ± 0.02) × 10^–3 s^–1 | association rate, ka [1, 10]: (2.17 ± 0.77) × 10^4 M^–1s^-1 | dissociation rate kd [1, 10]: (1.35 ± 0.03) × 10^–3 s^–1 | Kd ([1]; read-out: affinity (KD) for HIV-1 FSS by SPR, HBS buffer): 89 nM | lower concentration than RG501 for roughly equivalent increase in RT [4]: 37.5 fold | RT in unprocessed Gag-Pol (p160) relative to mature RT (p66 + p51) [4]: increased significantly | amount of RT relative to capsid protein p24 [4]: increasing amounts of RT | cell penetration (internalization) (HEK 293FT cells [5]): internalized | binding to HTLV-2 FSS by SPR (HTLV-2 FSS RNA): no binding was observed

Compound: CCc1nc2ccccc2cc1C(=O)N[C@@H](C/C=C/C[C@H](NC(=O)c1cc2ccccc2nc1CC)C(=O)N1CCC[C@H]1C(=O)N[C@@H](Cc1ccccc1)C(=O)NCCCN)C(=O)N1CCC[C@H]1C(=O)N[C@@H](Cc1ccccc1)C(=O)NCCCN [Compound 3]
affinity for tRNA (tRNA): no measurable affinity | association rate, ka [6]: 1.62 × 10^3 M^–1s^-1 | dissociation rate kd [6]: 7.5 × 10^–3 s^–1 | activity in pseudotyped HIV-1 assay ([7]; preliminary experiments (data not shown)): no activity

Compound: NCCCNC(=O)[C@H](Cc1ccccc1)NC(=O)[C@@H]1CCCN1C(=O)[C@@H](N)C/C=C/C[C@H](N)C(=O)N1CCC[C@H]1C(=O)N[C@@H](Cc1ccccc1)C(=O)NCCCN [Compound 10]
binding to HIV-1 FSS RNA by SPR (qualitative) [1]: completely abrogated binding | association rate, ka ([1]; conditions a, b (both buffers)): none obsd | dissociation constant, KD ([1]; conditions a, b (both buffers)): none obsd | dissociation rate kd ([1]; conditions a, b (both buffers)): none obsd | increase in Fluc to Rluc ratio (−1 PRF) ([8]; at 50 μM, 36 h): no significant effect | decrease in infectivity ([7]; 40 μM, producer cells treated): modest decrease

Compound: CCc1nc2cc3ccccc3cc2cc1C(=O)N[C@@H](CSSC[C@H](NC(=O)c1cc2cc3ccccc3cc2nc1CC)C(=O)N1CCC[C@H]1C(=O)N[C@@H](Cc1ccccc1)C(=O)NCCCN)C(=O)N1CCC[C@H]1C(=O)N[C@@H](Cc1ccccc1)C(=O)NCCCN [Compound 11]
concentrations at which compound proved toxic (HEK 293FT cells [3]): above 10 μM | weaker binding / decrease in affinity relative to dimers 4 and 5 [1]: ~7 fold | association rate, ka [1, 9]: (1.07 ± 0.07) × 10^4 M^–1s^-1 | dissociation rate kd [1, 9]: (7.92 ± 0.53) × 10^–3 s^–1 | cell penetration (internalization) (HEK 293FT cells [5]): internalized | stimulation of HIV-1 frameshifting ([8]; concentrations above 10 µM not examined): approximately 25% | binding to HTLV-2 FSS by SPR (HTLV-2 FSS RNA): no binding was observed

Compound: COc1cccc2c1C(=O)c1c(O)c3c(c(O)c1C2=O)C[C@@](O)(C(=O)CO)C[C@@H]3O[C@H]1C[C@H](N)[C@H](O)[C@H](C)O1 [Doxorubicin]
Kd (HIV-1 FSS RNA): 2800 nM

Compound: C=CC[C@H](NC(=O)c1cc2cc3ccccc3cc2nc1CC)C(=O)N1CCC[C@H]1C(=O)N[C@@H](Cc1ccccc1)C(=O)NCCCN [Compound 6]
weaker binding / decrease in affinity relative to dimers 4 and 5 [1]: 200 fold | association rate, ka [1, 9]: (1.16 ± 0.06) × 10^3 M^–1s^-1 | dissociation rate kd [1, 9]: (2.25 ± 0.01) × 10^–2 s^–1

Continued, values first:

weaker binding / decrease in affinity relative to dimers 4 and 5 [1]: 30 fold | association rate, ka [1, 9]: (7.71 ± 4.9) × 10^3 M^–1s^-1 | dissociation rate kd [1, 9]: (1.63 ± 1.12) × 10^–1 s^–1
Compound: CCc1nc2cc3ccccc3cc2cc1C(=O)N[C@@H](C/C=C/C[C@H](N)C(=O)N1CCC[C@H]1C(=O)N[C@@H](Cc1ccccc1)C(=O)NCCCN)C(=O)N1CCC[C@H]1C(=O)N[C@@H](Cc1ccccc1)C(=O)NCCCN [Compound 8]

weaker binding / decrease in affinity relative to dimers 4 and 5 [1]: approximately 200 fold | association rate, ka [1, 9]: (4.58 ± 1.27) × 10^3 M^–1s^-1 | dissociation rate kd [1, 9]: (1.21 ± 0.00) × 10^–2 s^–1
Compound: CCc1nc2cc3ccccc3cc2cc1C(=O)N[C@@H](C/C=C\C[C@H](N)C(=O)N1CCC[C@H]1C(=O)N[C@@H](Cc1ccccc1)C(=O)NCCCN)C(=O)N1CCC[C@H]1C(=O)N[C@@H](Cc1ccccc1)C(=O)NCCCN [Compound 7]

binding to HIV-1 FSS RNA by SPR (qualitative) [1]: No binding was observed
Compound: 2-ethyl benzo[g]quinoline carboxylic acid
